Laboratory results as given in ChEMBL document CHEMBL5223168, “Using Imidazo[2,1-b][1,3,4]thiadiazol Skeleton to Design and Synthesize Novel MNK Inhibitors” (ACS Med Chem Lett, 2023).
Calls of active or inactive are those of the source. No cut-off for these calls is given here.

What was measured:
[1] = biological target: MAP kinase-interacting serine/threonine-protein kinase 1 (Homo sapiens, UniProt Q9BUB5); test: Inhibition of MNK1 (unknown origin) incubated for 60 mins using CREB as substrate in presence of ATP by LANCE Ultra kinase assay
Sequence of MAP kinase-interacting serine/threonine-protein kinase 1 (Q9BUB5 whole entry): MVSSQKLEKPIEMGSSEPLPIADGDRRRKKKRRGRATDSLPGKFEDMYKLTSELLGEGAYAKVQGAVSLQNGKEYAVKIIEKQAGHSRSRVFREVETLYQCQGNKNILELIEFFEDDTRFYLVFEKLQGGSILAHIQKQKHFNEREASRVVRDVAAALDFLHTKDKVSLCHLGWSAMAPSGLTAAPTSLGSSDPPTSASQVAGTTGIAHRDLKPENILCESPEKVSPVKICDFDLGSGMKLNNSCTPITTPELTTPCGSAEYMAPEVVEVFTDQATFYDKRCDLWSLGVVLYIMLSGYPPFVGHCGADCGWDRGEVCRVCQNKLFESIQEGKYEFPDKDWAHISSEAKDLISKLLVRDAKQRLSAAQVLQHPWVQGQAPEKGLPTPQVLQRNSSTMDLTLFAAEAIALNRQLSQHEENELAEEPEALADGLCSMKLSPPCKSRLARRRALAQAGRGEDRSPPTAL

3T3-L1 = test: Inhibition of MNK in mouse 3T3-L1 cells assessed as inhibition of eIF4E phosphorylation at 5 uM incubated for 2 hrs by Western blot analysis; assay type: cell-based
In short: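 Mouse 3T3-L1 cells exposed to compound at 5 μM for 2 h; lysates resolved by SDS-PAGE and immunoblotted for phospho-eIF4E. Reference MNK inhibitor run in parallel at 1 μM.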

[2] = biological target: MAP kinase-interacting serine/threonine-protein kinase 2 (Homo sapiens, UniProt Q9HBH9); test: Inhibition of MNK2 (unknown origin) incubated for 60 mins using CREB as substrate in presence of ATP by LANCE Ultra kinase assay
Sequence of MAP kinase-interacting serine/threonine-protein kinase 2 (Q9HBH9 whole entry): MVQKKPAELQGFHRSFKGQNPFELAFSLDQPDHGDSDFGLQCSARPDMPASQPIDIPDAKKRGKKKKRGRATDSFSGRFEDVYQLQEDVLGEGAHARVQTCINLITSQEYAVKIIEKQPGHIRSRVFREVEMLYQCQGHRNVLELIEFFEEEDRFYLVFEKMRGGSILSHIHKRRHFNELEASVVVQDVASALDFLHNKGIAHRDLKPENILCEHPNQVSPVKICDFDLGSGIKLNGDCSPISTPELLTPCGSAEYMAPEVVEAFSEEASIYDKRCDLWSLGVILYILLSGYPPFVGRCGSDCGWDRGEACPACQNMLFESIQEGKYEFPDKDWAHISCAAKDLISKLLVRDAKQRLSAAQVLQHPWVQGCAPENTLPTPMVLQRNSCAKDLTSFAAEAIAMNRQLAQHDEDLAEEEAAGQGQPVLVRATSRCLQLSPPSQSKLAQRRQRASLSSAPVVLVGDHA

A549 = test: Antitumor activity against human A549 cells xenografted in BALB/C nude mouse assessed as T/C ratio at 3 mg/kg, po QD for 14 days; assay type: functional; settings: time 14 day
In short: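 A549 xenografts in nude mice; compound given orally once daily at 75 or 150 mg/kg for 14 days, irinotecan reference at 3 mg/kg; tumor growth tracked as T/C ratio (relative tumor proliferation rate); body weight monitored.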

MEF [3] = test: Inhibition of MNK in MNK1 knockout mouse MEF cells assessed as inhibition of eIF4E phosphorylation at 1 uM incubated for 2 hrs by Western blot analysis; assay type: cell-based
In short: (§1)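 MEFs lacking MNK1 or MNK2 (wild-type for comparison) treated 2 h at indicated concentrations; lysates immunoblotted for p-eIF4E, which reflects the remaining MNK isoform; quantified from three independent experiments, SEM.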

MEF [4] = test: Inhibition of MNK in MNK2 knockout mouse MEF cells assessed as inhibition of eIF4E phosphorylation at 3 uM incubated for 2 hrs by Western blot analysis; assay type: cell-based; in short: as §1

Row | Compound | IC50 [1] | IC50 [2] | inhibition (3T3-L1) | other results
1 | N#Cc1ccc(-c2cn3nc(-c4ccc(C(=O)N5CCCC5)cc4)sc3n2)cc1 |  |  | inactive | 
2 | CN(C)CC(C)(C)CNC(=O)c1ccc(-c2nn3cc(-c4ccccc4)nc3s2)cc1 |  |  | inactive | 
3 | CCc1c2c(nc3ccc(OC(=O)N4CCC(N5CCCCC5)CC4)cc13)-c1cc3c(c(=O)n1C2)COC(=O)[C@]3(O)CC [IRINOTECAN] |  |  |  | T/C (A549): 0.4
4 | O=C(NCCc1ccncc1)c1ccc(-c2nn3cc(-c4ccc(F)cc4)nc3s2)cc1 |  |  | inactive | 
5 | CN1CCN(C(=O)c2ccc(-c3nn4cc(-c5ccc(C#N)cc5)nc4s3)cc2)CC1 |  |  | inactive | 
6 | N#Cc1ccc(-c2cnc3ccc(-c4ccc(C(=O)N5CCOCC5)cc4)cn23)cc1 |  |  |  | inhibition (MEF [3]): Active; inhibition (MEF [4]): 50%
7 | O=C(NCCO)c1ccc(-c2nn3cc(-c4ccccc4)nc3s2)cc1 |  |  | inactive | 
8 | CN1CCN(C(=O)c2ccc(-c3nn4c(-c5ccncc5)cnc4s3)cc2)CC1 | 210 nM | 170 nM | Active | 
9 | O=C(NCCCN1CCCC1)c1ccc(-c2nn3cc(-c4ccccc4)nc3s2)cc1 |  |  | inactive | 

Now from value to molecule, other results behind:

Row | IC50 [1] | IC50 [2] | Compound | inhibition (3T3-L1) | other results
10 | 36.9 nM | 5.33 nM | CC1CCCCN1C(=O)c1ccc(-c2nn3c(-c4ccc(C#N)cc4)cnc3s2)cc1 (configuration not stated) | Active | 
11 | 25 nM | 33.4 nM | CN(C)CCNC(=O)c1ccc(-c2nn3c(-c4ccc(C#N)cc4)cnc3s2)cc1 |  | 
12 | 27.8 nM | 20.8 nM | N#Cc1ccc(-c2cnc3sc(-c4ccc(C(=O)N5CCCC5)cc4)nn23)cc1 |  | 
13 | 376 nM | 105 nM | COC(=O)c1ccc(-c2cnc3sc(-c4ccc(C(=O)N5CCN(C)CC5)cc4)nn23)cc1 | Active | 
14 | 10 nM | 10.4 nM | N#Cc1ccc(-c2cnc3sc(-c4ccc(C(=O)NCCN5CCCC5)cc4)nn23)cc1 |  | 
15 | 21.6 nM | 16.7 nM | N#Cc1ccc(-c2cnc3sc(-c4ccc(C(=O)NCCCO)cc4)nn23)cc1 |  | 
16 | 31.1 nM | 21.6 nM | N#Cc1ccc(-c2cnc3sc(-c4ccc(C(=O)NCCCN5CCOCC5)cc4)nn23)cc1 |  | 
17 | 13.6 nM | 8.81 nM | N#Cc1ccc(-c2cnc3sc(-c4ccc(C(=O)NCCO)cc4)nn23)cc1 |  | 
18 | 42.9 nM | 57.8 nM | N#Cc1ccc(-c2cnc3sc(-c4ccc(C(=O)NCCCCCO)cc4)nn23)cc1 |  | 
